pIC50: −log10 of the molar value.

For data set [1], the species on record is Homo sapiens. The data set is described as follows: Selectivity ratio of IC50 for human full length PI3Kgamma to IC50 for human full length PI3Kdelta catalytic subunit/p85alpha. In a few lines:
(§1)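 Ratio calculated from the isoform-specific PI3K IC50 values, with enzyme assays run in quadruplicate.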

A short description of data set [2]: Clearance in human hepatocytes at 1 uM by LC/MS/MS analysis. The class given is ADME, cell-based, Hepatocyte. A digest of the protocol: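 Human hepatocytes, incubated with and without the aldehyde oxidase inhibitor raloxifene; predicted clearance calculated from turnover.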
For data set [3], the species on record is Homo sapiens. The data set is described as follows: Selectivity ratio of IC50 for human full length PI3Kalpha catalytic subunit/p85alpha to IC50 for human full length PI3Kdelta catalytic subunit/p85alpha. In a few lines:
as §1

The species named for data set [4] is Homo sapiens. The data set is described as follows: Selectivity ratio of IC50 for human recombinant PI3Kbeta to IC50 for human full length PI3Kdelta catalytic subunit/p85alpha. In a few lines: as §1
Data set [5] deals with PI3-kinase p110-delta/p85-alpha (Homo sapiens, UniProt O00329). The data set is described as follows: Inhibition human full length PI3Kdelta catalytic subunit/p85alpha assessed as formation of PIP3 after 30 mins by europium labeled GRP-based TR-FRET assay. The class given is protein-complex assay. (In general: TR-FRET usually uses a lanthanide donor and a delayed reading to cut background.)
PI3-kinase p110-delta/p85-alpha, sequence (P27986 whole entry): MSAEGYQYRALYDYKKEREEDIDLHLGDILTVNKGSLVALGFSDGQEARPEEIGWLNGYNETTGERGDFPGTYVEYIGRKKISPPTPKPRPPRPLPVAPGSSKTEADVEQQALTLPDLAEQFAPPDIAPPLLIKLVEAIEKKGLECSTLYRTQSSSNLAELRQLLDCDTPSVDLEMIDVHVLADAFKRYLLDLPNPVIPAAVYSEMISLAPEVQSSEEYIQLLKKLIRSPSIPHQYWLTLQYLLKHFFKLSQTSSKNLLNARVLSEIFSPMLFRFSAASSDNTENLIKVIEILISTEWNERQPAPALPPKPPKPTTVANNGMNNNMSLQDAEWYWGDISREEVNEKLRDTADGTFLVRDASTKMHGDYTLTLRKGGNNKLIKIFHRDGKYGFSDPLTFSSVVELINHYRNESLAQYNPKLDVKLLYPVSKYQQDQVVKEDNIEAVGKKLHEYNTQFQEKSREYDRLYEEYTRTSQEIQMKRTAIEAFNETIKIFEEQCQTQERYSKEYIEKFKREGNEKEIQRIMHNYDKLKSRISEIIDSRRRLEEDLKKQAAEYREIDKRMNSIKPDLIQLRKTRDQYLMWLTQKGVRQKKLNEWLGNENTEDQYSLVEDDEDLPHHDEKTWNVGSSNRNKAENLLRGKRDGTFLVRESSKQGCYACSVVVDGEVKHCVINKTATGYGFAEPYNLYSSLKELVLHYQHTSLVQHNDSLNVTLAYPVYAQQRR
PI3-kinase p110-delta/p85-alpha, sequence (O00329 whole entry): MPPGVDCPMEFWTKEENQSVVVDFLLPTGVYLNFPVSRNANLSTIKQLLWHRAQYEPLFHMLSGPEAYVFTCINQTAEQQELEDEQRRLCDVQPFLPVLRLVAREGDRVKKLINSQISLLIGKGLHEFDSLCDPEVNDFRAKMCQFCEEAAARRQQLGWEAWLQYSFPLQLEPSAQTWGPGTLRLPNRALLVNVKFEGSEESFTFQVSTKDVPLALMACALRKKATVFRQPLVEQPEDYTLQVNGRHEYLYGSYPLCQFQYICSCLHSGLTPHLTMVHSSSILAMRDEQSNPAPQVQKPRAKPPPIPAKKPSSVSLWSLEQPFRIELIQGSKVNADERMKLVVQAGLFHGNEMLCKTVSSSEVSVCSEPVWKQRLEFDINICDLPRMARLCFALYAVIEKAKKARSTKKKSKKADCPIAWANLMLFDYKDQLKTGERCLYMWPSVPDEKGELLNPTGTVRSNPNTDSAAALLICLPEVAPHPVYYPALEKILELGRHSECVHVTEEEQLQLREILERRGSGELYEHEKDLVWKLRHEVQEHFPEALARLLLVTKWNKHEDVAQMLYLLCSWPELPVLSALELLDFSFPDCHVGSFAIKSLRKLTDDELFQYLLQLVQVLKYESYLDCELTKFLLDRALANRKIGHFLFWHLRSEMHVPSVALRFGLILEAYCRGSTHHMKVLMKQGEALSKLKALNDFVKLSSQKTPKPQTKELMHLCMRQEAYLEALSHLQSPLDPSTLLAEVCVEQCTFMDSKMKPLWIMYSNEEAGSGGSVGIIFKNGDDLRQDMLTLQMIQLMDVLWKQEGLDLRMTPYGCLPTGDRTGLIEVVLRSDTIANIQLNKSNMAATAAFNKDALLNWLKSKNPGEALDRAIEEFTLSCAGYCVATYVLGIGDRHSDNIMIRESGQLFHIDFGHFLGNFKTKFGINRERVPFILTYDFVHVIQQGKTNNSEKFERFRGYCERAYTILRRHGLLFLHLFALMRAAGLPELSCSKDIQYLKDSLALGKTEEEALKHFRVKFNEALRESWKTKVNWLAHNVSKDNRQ

As a reminder, the pIC50 is −log10 of the IC50, conventionally taken in molar units. In the case of `C[C@H](Nc1nc(N)nc(N)c1C#N)c1nc2cccc(Cl)c2c(=O)n1-c1cc(F)cc(F)c1`, the Ratio IC50 stood at 110 in the data set listed under Homo sapiens [1], 2600 in the data set filed under Homo sapiens [3] and 520 in the data set filed under Homo sapiens [4]. Also, the CLhep predicted at 1 µM in data set [2] was 13.5 mL/min/kg. In addition, the negative logarithm of the IC50 (pIC50) in data set [5] was 9.33.
For `C[C@H](Nc1nc(Cl)nc(N)c1C#N)c1nc2cccc(Cl)c2c(=O)n1-c1ccccc1` the same measures were 37, 720, 180, 9.83 mL/min/kg and 8.37.
As for `C[C@H](Nc1ncnc(N)c1C#Cc1ccccc1)c1nc2cccc(Cl)c2c(=O)n1-c1ccccc1`, the Ratio IC50 in the data set listed under Homo sapiens [1] worked out at 320; in the data set filed under Homo sapiens [3], 1600; in the data set listed under Homo sapiens [4], 120. Besides, the pIC50 in data set [5] was 9.52.
The corresponding values for `C[C@H](Nc1cc(N)ncn1)c1nc2cccc(Cl)c2c(=O)n1-c1ccccc1` are over 100, over 100, over 100 and 7.00.
`C[C@H](Nc1nc(N)nc(N)c1C#N)c1nc2ccc(F)c(Cl)c2c(=O)n1-c1cc(F)cc(F)c1`: the Ratio IC50 in the data set filed under Homo sapiens [1] is 74; in the data set filed under Homo sapiens [3] it was 780; in the data set listed under Homo sapiens [4], 470. The CLhep predicted at 1 µM in data set [2] was 6.5 mL/min/kg. Further, the negative logarithm of the IC50 (pIC50) in data set [5] is 8.54.
`C[C@H](Nc1ncncc1C#N)c1nc2cccc(Cl)c2c(=O)n1-c1ccccc1`: the Ratio IC50 in the data set filed under Homo sapiens [1] is 370; in the data set filed under Homo sapiens [3], 1200; in the data set filed under Homo sapiens [4], 460. The negative logarithm of the IC50 (pIC50) in data set [5] is 8.10.
For `COc1cccc(-n2c([C@H](C)Nc3nc(N)nc(N)c3C#N)nc3cccc(Cl)c3c2=O)c1` the same measures were 70, 1100, 330 and 9.05.
Consider `C[C@H](Nc1nc(N)nc(N)c1C#N)c1nc2ccccc2c(=O)n1-c1cc(F)cc(F)c1`, for which the values for the Ratio IC50 in the data set listed under Homo sapiens [1], in the data set listed under Homo sapiens [3] and in the data set filed under Homo sapiens [4] were 75, 530 and 290, respectively. Moreover, in data set [2], the CLhep predicted at 1 µM was 2.83 mL/min/kg. The negative logarithm of the IC50 (pIC50) in data set [5] is 7.82.
Turning to `COc1c(N)ncnc1N[C@@H](C)c1nc2cccc(Cl)c2c(=O)n1-c1ccccc1`, the Ratio IC50 in the data set listed under Homo sapiens [1], in the data set filed under Homo sapiens [3] and in the data set filed under Homo sapiens [4] was over 251 throughout. The pIC50 in data set [5] is 7.41.
`C[C@H](Nc1ccnc(N)c1C#N)c1nc2cccc(Cl)c2c(=O)n1-c1ccccc1`: the Ratio IC50 in the data set listed under Homo sapiens [1], in the data set listed under Homo sapiens [3] and in the data set listed under Homo sapiens [4] was over 340 throughout. Further, in data set [5], the pIC50 was 7.52.
As to `C[C@H](Nc1ncnc(N)c1C#Cc1cn[nH]c1)c1nc2cccc(Cl)c2c(=O)n1-c1ccccc1`, the values for the Ratio IC50 in the data set listed under Homo sapiens [1], in the data set filed under Homo sapiens [3] and in the data set listed under Homo sapiens [4] were 230, 1500 and 260, respectively. Moreover, the negative logarithm of the IC50 (pIC50) in data set [5] is 9.52.
Regarding `C[C@H](Nc1ccncn1)c1nc2cccc(Cl)c2c(=O)n1-c1ccccc1`, the Ratio IC50 in the data set listed under Homo sapiens [1], in the data set filed under Homo sapiens [3] and in the data set listed under Homo sapiens [4] was over 6 in each case. Moreover, the negative logarithm of the IC50 (pIC50) in data set [5] is 5.77.
On to `C#Cc1c(N)ncnc1N[C@@H](C)c1nc2cccc(Cl)c2c(=O)n1-c1ccccc1`, for which the Ratio IC50 came out at 1900 in the data set filed under Homo sapiens [1], 9700 in the data set listed under Homo sapiens [3] and 490 in the data set filed under Homo sapiens [4]. Further, the CLhep predicted at 1 µM in data set [2] is 11 mL/min/kg. Also, the pIC50 in data set [5] is 10.00.
Consider `C[C@H](Nc1nc(N)nc(N)c1C#N)c1nc2cccc(Cl)c2c(=O)n1-c1cccc(Cl)c1`, for which the Ratio IC50 in the data set filed under Homo sapiens [1] is 70; in the data set listed under Homo sapiens [3], 530; in the data set filed under Homo sapiens [4], 140. Also, the pIC50 in data set [5] is 9.35.
For `C[C@H](Nc1nc(N)ncc1C#N)c1nc2cccc(Cl)c2c(=O)n1-c1ccccc1` the same measures were 15, 530, 170 and 8.60.
Turning to `C[C@H](Nc1nc(N)nc(N)c1C#N)c1nc2cccc(Cl)c2c(=O)n1-c1cccc(C#N)c1`, the Ratio IC50 in the data set listed under Homo sapiens [1] was 90; in the data set filed under Homo sapiens [3], 1700; in the data set filed under Homo sapiens [4] it was 340. In data set [5], the negative logarithm of the IC50 (pIC50) was 8.72.
`C[C@H](Nc1nc(N)nc(N)c1C#N)c1nc2ccc(F)cc2c(=O)n1-c1cc(F)cc(F)c1`: the results for the Ratio IC50 in the data set listed under Homo sapiens [1], in the data set listed under Homo sapiens [3] and in the data set filed under Homo sapiens [4] were 160, 600 and 520, respectively. In addition, the CLhep predicted at 1 µM in data set [2] was 4.83 mL/min/kg. The pIC50 in data set [5] is 8.32.
For `Cc1nc(N)nc(N[C@@H](C)c2nc3cccc(Cl)c3c(=O)n2-c2ccccc2)c1C#N` the same measures were 40, 1900, 100, 17.5 mL/min/kg and 9.89.
For `C[C@H](Nc1ncnc(N)c1C#Cc1cnccn1)c1nc2cccc(Cl)c2c(=O)n1-c1ccccc1`, the results for the Ratio IC50 in the data set filed under Homo sapiens [1], in the data set listed under Homo sapiens [3] and in the data set filed under Homo sapiens [4] were 512, 3200 and 52, respectively. The pIC50 in data set [5] was 9.40.
For `C[C@H](Nc1nc(N)nc(N)c1C#N)c1nc2cccc(Cl)c2c(=O)n1-c1cccc(F)c1` the same measures were 90, 3100, 550 and 9.82.
The corresponding values for `C[C@H](Nc1nc(N)nc(N)c1C#N)c1nc2cccc(Cl)c2c(=O)n1-c1ccc(F)cc1` are 2, 64, 4 and 8.70.
For `C[C@H](Nc1ncnc(N)c1C#Cc1cccnc1)c1nc2cccc(Cl)c2c(=O)n1-c1ccccc1` the same measures were 100, 620, 240 and 9.30.
For `C[C@H](Nc1nc(N)nc(N)c1C#N)c1nc2cccc(Cl)c2c(=O)n1-c1cc(C#N)cc(C#N)c1`, the Ratio IC50 in the data set listed under Homo sapiens [1], in the data set listed under Homo sapiens [3] and in the data set filed under Homo sapiens [4] was over 68 each time. Besides, the pIC50 in data set [5] is 6.82.
Take `C[C@H](Nc1ncnc(N)c1C#Cc1cccnn1)c1nc2cccc(Cl)c2c(=O)n1-c1ccccc1`: the figures for the Ratio IC50 in the data set listed under Homo sapiens [1], in the data set listed under Homo sapiens [3] and in the data set filed under Homo sapiens [4] were over 42, over 42 and 30, respectively. Moreover, the negative logarithm of the IC50 (pIC50) in data set [5] is 6.62.
Regarding `C[C@H](Nc1nc(N)nc(N)c1C#N)c1nc2cccc(Cl)c2c(=O)n1-c1cccc(C(F)F)c1`, the Ratio IC50 came out at 210 in the data set listed under Homo sapiens [1], 1800 in the data set listed under Homo sapiens [3] and 190 in the data set listed under Homo sapiens [4]. Further, in data set [5], the pIC50 is 9.27.
For `C[C@H](Nc1nc(N)nc(N)c1C#N)c1nc2cccc(Cl)c2c(=O)n1-c1cccc(CC(F)F)c1` the same measures were 120, 1400, 230 and 8.80.
For the compound `C[C@H](Nc1nc(N)nc(N)c1C#N)c1nc2cccc(Cl)c2c(=O)n1-c1cc(Cl)cc(C(F)F)c1`, the Ratio IC50 in the data set filed under Homo sapiens [1] turned out to be 220; in the data set filed under Homo sapiens [3] it was 850; in the data set filed under Homo sapiens [4], 220. In data set [5], the negative logarithm of the IC50 (pIC50) was 8.82.
Take `C[C@H](Nc1nc(N)nc(N)c1C#N)c1nc2cccc(Cl)c2c(=O)n1-c1cccc(C(F)(F)F)c1`: the Ratio IC50 is 57 in the data set filed under Homo sapiens [1], 1100 in the data set filed under Homo sapiens [3] and 230 in the data set filed under Homo sapiens [4]. In addition, in data set [5], the pIC50 is 8.44.

These data come from ChEMBL document CHEMBL3804828, “2,4,6-Triaminopyrimidine as a Novel Hinge Binder in a Series of PI3Kδ Selective Inhibitors” (J Med Chem, 2016).
